# Calls of active or inactive are those of the source. No cut-off for these calls is given here.
# How the values were obtained:
# [1] = tested on: Chlamydia trachomatis; test: Anti-chlamydial activity against Chlamydia trachomatis Serovar LGV-L2 infected in Hep2 cells assessed as reduction in chlamydial inclusion growth by measuring appearance of small and irregular inclusions at 50 ug/ml treated at 8 hrs post-infection and 24 hrs later re-infecting fresh Hep2 cells monolayer with infected cells and measured at 24 hrs post re-infection by immunofluorescence staining based microscopy analysis; format: functional, organism-based
# Method in brief: (§1)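 HEp-2 cells in DMEM with 10% FBS, infected with C. trachomatis L2 at MOI 1. Compounds added 8 hpi in triplicate; DMSO stocks at 50 mg/mL. At 24 hpi lysates collected in sucrose storage medium, frozen at −80 °C, and used to infect fresh HEp-2 monolayers in 10-fold dilutions. After 24 h, stained with goat anti-MOMP and Alexa488 secondary. Inclusions counted in 15 fields at 20x; IFU = mean count per field corrected for dilution.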
# [2] = tested on: Chlamydia trachomatis; test: Anti-Chlamydial activity against Chlamydia trachomatis Serovar LGV-L2 infected in Hep2 cells assessed as reduction in size and number of chlamydial inclusion at 5.2 to 50 ug/ml treated at 8 hrs post-infection and 24 hrs later re-infecting fresh Hep2 cells monolayer with infected cells and measured at 24 hrs post re-infection by immunofluorescence staining based microscopy analysis; format: functional, organism-based; method in brief: as §1
# [3] = tested on: Chlamydia trachomatis; test: (§2) Bacteriostatic activity against Chlamydia trachomatis Serovar LGV-L2 infected in Hep2 cells assessed as loss of inclusion morphology at 50 ug/ml treated at 8 hrs post infection and incubated for 16 hrs followed by compound washout and further incubated for 24 hrs by immunofluorescence staining based microscopic assay; format: functional, organism-based
# Method in brief: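 Medium was then removed, wells washed three times with Hanks' balanced salt solution, and compound-free medium added; incubation continued 24 h. Read-out by IFU re-infection and anti-MOMP immunofluorescence, as in the IFU protocol.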
# [4] = tested on: Chlamydia trachomatis; test: Anti-chlamydial activity against Chlamydia trachomatis Serovar LGV-L2 infected in Hep2 cells assessed as reduction in chlamydial growth by measuring decrease in inclusion forming units at 5.2 to 50 ug/ml treated at 8 hrs post-infection and 24 hrs later re-infecting fresh Hep2 cells monolayer with infected cells and measured at 24 hrs post re-infection by immunofluorescence staining based microscopy analysis; format: functional, organism-based; method in brief: as §1
# [5] = tested on: Chlamydia trachomatis; test: as §2, with “Anti-chlamydial” for “Bacteriostatic”, “reduction in chlamydial” for “loss of”, “yield” for “morphology”, “48” for “24”; format: functional, organism-based
# [6] = Hepatic intrinsic clearance in human liver microsomes at 1 ug/ml measured per kg body weight up to 60 mins by LC-MS/MS analysis; format: ADME, Microsome; settings: 1 h
# [7] = Intrinsic clearance in human liver microsomes at 1 ug/ml measured per mg protein up to 60 mins by LC-MS/MS analysis; format: ADME, Microsome; settings: microsomes, 1 h
# Method in brief: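 Human liver microsomes (1.0 mg/mL protein) in 100 mM phosphate pH 7.4 with 10 mM MgCl2 and 2 mM NADPH, preincubated 10 min at 37 °C. Reaction started with compound at 1 μg/mL. Sampled at 0, 5, 15, 20, 30, 45 and 60 min and quenched in methanol with internal standard. Controls: no NADPH (negative), testosterone (positive). Analysed by LC-MS/MS, triplicate.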
# [8] = tested on: HaCaT; test: Cytotoxicity against immortal human HaCaT cells assessed as reduction in cell viability at 50 ug/ml after 24 hrs by CCK-8 assay; format: cell-based
# Method in brief: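 HeLa 229 and HaCaT cells in DMEM with 10% FBS and 1% penicillin/streptomycin, 37 °C, 5% CO2, seeded at 5000 cells/well. Next day treated with 50 μg/mL in triplicate, with matching DMSO controls. After 24 h, CCK-8 added for 2 h; corrected absorbance read at 450 nm.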
SMILES,inhibition [1],inhibition [2],inhibition [3],inhibition [4],inhibition [5],CLH [6] [mL/min/kg],microsomal intrinsic clearance [7] [µL/min],Activity [8]
CC(C)(C(=O)N1CCN(Cc2ccc(Cl)cc2)CC1)S(=O)(=O)c1ccc(C(F)(F)F)cn1,Active,Active,Active,Active,inactive,–,–,–
CC(C)(C(=O)NCCCc1ccccc1)S(=O)(=O)c1ccc(C(F)(F)F)cc1,–,–,–,–,–,891,113.09,Toxic

# Reference: ChEMBL document CHEMBL4342502, “Synthesis and Antichlamydial Activity of Molecules Based on Dysregulators of Cylindrical Proteases” (J Med Chem, 2020)
